{"source": "ChEMBL document CHEMBL4266019", "about": "“Discovery and Structure-Activity-Relationship Study of N-Alkyl-5-hydroxypyrimidinone Carboxamides as Novel Antitubercular Agents Targeting Decaprenylphosphoryl-β-d-ribose 2'-Oxidase” (J Med Chem, 2018)", "key": {"[1]": {"tested_on": "Mycobacterium tuberculosis", "experiment": "Antitubercular activity against Mycobacterium tuberculosis H37Rv harboring dprE1-dprE2 mutant after 10 days in absence of anhydrotetracycline", "assay_type": "functional, organism-based", "outline": "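DprE12–TetON1 strain (H37Rv with integrated attL5 plasmid constitutively expressing dprE1, dprE2, aftA, embC) washed and diluted to OD580nm 0.01 in drug-free 7H9-based medium. Half received anhydrotetracycline 500 ng/mL. Tested against 14-point 2-fold dilutions, 1% DMSO final, at 37 °C, 5% CO2. OD580nm read at day 10. BTZ043 and TCA1 served as positive controls.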"}, "[2]": {"tested_on": "T1, Decaprenylphosphoryl-beta-D-ribose oxidase (Mycobacterium tuberculosis (strain ATCC 25618 / H37Rv)), P9WJF1 [P116S]", "T1 sequence (whole entry)": "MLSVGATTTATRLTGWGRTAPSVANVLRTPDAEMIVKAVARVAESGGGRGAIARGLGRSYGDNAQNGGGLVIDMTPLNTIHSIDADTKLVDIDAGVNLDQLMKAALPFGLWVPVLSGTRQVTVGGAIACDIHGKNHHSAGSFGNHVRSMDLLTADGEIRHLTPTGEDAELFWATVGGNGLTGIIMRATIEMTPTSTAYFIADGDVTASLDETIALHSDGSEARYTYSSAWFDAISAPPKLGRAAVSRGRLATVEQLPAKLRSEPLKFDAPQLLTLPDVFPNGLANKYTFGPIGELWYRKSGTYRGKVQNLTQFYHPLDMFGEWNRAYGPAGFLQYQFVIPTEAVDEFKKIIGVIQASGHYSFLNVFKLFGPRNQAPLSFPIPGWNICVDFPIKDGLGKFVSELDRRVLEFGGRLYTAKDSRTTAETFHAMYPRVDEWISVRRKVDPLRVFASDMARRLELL", "experiment": "Inhibition of DprE1 P116S mutant in Mycobacterium tuberculosis H37Rv assessed as bacterial growth inhibition after 4 weeks"}, "[3]": {"tested_on": "T2, Decaprenylphosphoryl-beta-D-ribose oxidase (Mycobacterium tuberculosis (strain ATCC 25618 / H37Rv)), P9WJF1 [Y314H]", "T2 sequence (whole entry)": "T1 sequence (whole entry) with S116P, Y314H", "experiment": "Inhibition of DprE1 Y314H mutant in Mycobacterium tuberculosis H37Rv assessed as bacterial growth inhibition after 4 weeks", "outline": "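Resistant mutants were selected by plating 10^7–10^9 H37Rv cells on 7H11/OADC containing 2×, 5× or 10× MIC, with drug-free plates for counts, at 37 °C for 4 weeks. Colonies from 10× MIC were regrown in 7H9/ADC and MIC-tested. Genomes were sequenced after CTAB DNA isolation.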"}, "[4]": {"tested_on": "Mycobacterium tuberculosis H37Rv", "experiment": "Ratio of MIC for inhibition of DprE1 Y314H mutant-mediated growth of Mycobacterium tuberculosis H37Rv to MIC for inhibition of DprE1-mediated growth of Mycobacterium tuberculosis H37Rv", "outline": "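Resistant mutants were selected by plating 10^7, 10^8 and 10^9 H37Rv cells on 7H11/OADC agar containing 2×, 5× and 10× MIC of the hit compound, then incubating at 37 °C for 4 weeks. Colonies from 10× MIC plates were grown in 7H9/ADC and MIC-tested against the parental strain. Whole-genome sequencing found the DprE1 Y314H mutation.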"}, "[5]": {"tested_on": "T3, Decaprenylphosphoryl-beta-D-ribose oxidase (Mycobacterium tuberculosis (strain ATCC 25618 / H37Rv)), P9WJF1 [Y314C]", "T3 sequence (whole entry)": "T1 sequence (whole entry) with S116P, Y314C", "experiment": "Inhibition of DprE1 Y314C mutant in Mycobacterium tuberculosis H37Rv assessed as bacterial growth inhibition after 4 weeks"}, "[6]": {"tested_on": "T4, Decaprenylphosphoryl-beta-D-ribose oxidase (Mycobacterium tuberculosis (strain ATCC 25618 / H37Rv)), P9WJF1 [N364S]", "T4 sequence (whole entry)": "T1 sequence (whole entry) with S116P, N364S", "experiment": "Inhibition of DprE1 N364S mutant in Mycobacterium tuberculosis H37Rv assessed as bacterial growth inhibition after 4 weeks"}}, "note": "Positions count from the first letter of the chain named. The source made the active and inactive calls. The rule behind the calls is not given here.", "data": [{"smiles": "CC[C@@H](CO)NCCN[C@@H](CC)CO", "values": [{"measurement": "Activity", "setting": "[1]", "value": "Active"}]}, {"smiles": "C[C@H]1COC2(CCN(c3nc(=O)c4cc(C(F)(F)F)cc([N+](=O)[O-])c4s3)CC2)O1", "values": [{"measurement": "Activity", "setting": "[1]", "value": "Active"}]}, {"smiles": "CC(NC(=O)c1nc(Cc2ccccc2C(F)(F)F)n(C)c(=O)c1O)c1ccccc1", "note": "(centres undefined)", "values": [{"measurement": "Activity", "setting": "[1]", "value": "inactive"}]}, {"smiles": "Cn1c(Cc2ccccc2C(F)(F)F)nc(C(=O)NCc2ccccc2)c(O)c1=O", "values": [{"measurement": "MIC", "setting": "[2]", "value": 18.8, "unit": "µM"}, {"measurement": "MIC", "setting": "[3]", "value": "> 50", "unit": "µM"}, {"measurement": "Ratio", "setting": "[4]", "value": "> 16"}, {"measurement": "MIC", "setting": "[5]", "value": 25, "unit": "µM"}, {"measurement": "MIC", "setting": "[6]", "value": 2.34, "unit": "µM"}]}, {"smiles": "CCOC(=O)NC(=O)c1ccsc1NC(=O)c1nc2ccccc2s1", "values": [{"measurement": "Activity", "setting": "[1]", "value": "Active"}]}]}
